ChEMBL document CHEMBL3525985, “Regiospecificity and stereospecificity of human UDP-glucuronosyltransferases in the glucuronidation of estriol, 16-epiestriol, 17-epiestriol, and 13-epiestradiol” (Drug Metab Dispos, 2013)
Values belong to the compound of their own block, whether it stands above or below them.

Legend:
Type in all cases: ADME
[1] = biological target: T1, UDP-glucuronosyltransferase 2B7 (Homo sapiens, UniProt P16662); assay: Drug metabolism assessed as recombinant human C-terminal His-tagged UGT2B7-mediated 13-epiestradiol-17-glucuronide formation at 200 uM after 15 to 60 mins by HPLC analysis in presence of UDPGA; conditions: recombinant enzyme
T1 sequence (P16662 whole entry): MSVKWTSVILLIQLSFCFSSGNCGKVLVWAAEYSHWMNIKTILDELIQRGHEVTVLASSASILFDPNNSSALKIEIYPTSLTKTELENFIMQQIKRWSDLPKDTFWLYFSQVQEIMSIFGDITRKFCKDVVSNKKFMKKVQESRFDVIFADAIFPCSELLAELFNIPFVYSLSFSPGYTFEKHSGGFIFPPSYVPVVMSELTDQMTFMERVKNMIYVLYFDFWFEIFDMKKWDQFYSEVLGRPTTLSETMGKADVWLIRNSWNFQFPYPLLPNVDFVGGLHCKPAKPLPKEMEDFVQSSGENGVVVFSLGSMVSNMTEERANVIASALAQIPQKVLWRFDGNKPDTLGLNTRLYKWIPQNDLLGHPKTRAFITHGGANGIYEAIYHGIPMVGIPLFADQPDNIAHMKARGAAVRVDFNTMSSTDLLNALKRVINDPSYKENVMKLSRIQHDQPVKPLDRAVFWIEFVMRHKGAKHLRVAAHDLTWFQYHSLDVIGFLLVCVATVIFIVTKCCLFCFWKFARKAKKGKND
How it was run: (§1)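 Screening at a single substrate concentration of 200 μM, in triplicate. The reaction used 5 or 50 µg of UGT-enriched insect cell membranes in 50 mM phosphate pH 7.4 with 10 mM MgCl₂ and 5 mM UDPGA, 10% final DMSO. Incubation was 15–60 min at 37°C. Perchloric acid stopped the reaction and supernatants were analysed by HPLC. Controls lacked UDPGA. Rates were normalized to relative UGT expression level.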

[2] = biological target: T1, UDP-glucuronosyltransferase 2B7; assay: Drug metabolism assessed as recombinant human C-terminal His-tagged UGT2B7-mediated 16-epiestriol-16-glucuronide formation after 15 to 60 mins by Michaelis-Menten equation analysis in presence of UDPGA; conditions: recombinant enzyme
How it was run: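 For kinetics, the aglycone ranged from 0.2 to 300 μM in DMSO (10% final) with 5 mM UDPGA, 10 mM MgCl₂ and 50 mM phosphate pH 7.4. Enzyme was UGT-enriched insect cell membranes. Incubation was 15–60 min at 37°C, in triplicate, keeping substrate consumption ≤10%. Products were measured by HPLC and fitted to Michaelis-Menten. Rates were normalized to expression level.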

Liver microsome = assay: Drug metabolism in human liver microsomes assessed as 16-epiestriol-16-glucuronide formation after 15 to 60 mins by Michaelis-Menten equation analysis in presence of UDPGA
How it was run: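 Pooled human liver microsomes (30 donors), 0.5 or 10 µg, with alamethicin at 5% of total protein. Incubated with 50 mM phosphate pH 7.4, 10 mM MgCl₂, 5 mM UDPGA and 10% DMSO for 15–60 min at 37°C. Each glucuronide regioisomer quantified by HPLC, in triplicate, with substrate consumption at or below 10%.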

[3] = biological target: T2, UDP-glucuronosyltransferase 2A1 (Homo sapiens, UniProt P0DTE4); assay: Drug metabolism assessed as recombinant human C-terminal His-tagged UGT2A1-mediated estradiol-3-glucuronide/estradiol-17-glucuronide formation at 200 uM after 15 to 60 mins by HPLC analysis in presence of UDPGA; conditions: recombinant enzyme; how it was run: as §1
T2 sequence (P0DTE4 whole entry): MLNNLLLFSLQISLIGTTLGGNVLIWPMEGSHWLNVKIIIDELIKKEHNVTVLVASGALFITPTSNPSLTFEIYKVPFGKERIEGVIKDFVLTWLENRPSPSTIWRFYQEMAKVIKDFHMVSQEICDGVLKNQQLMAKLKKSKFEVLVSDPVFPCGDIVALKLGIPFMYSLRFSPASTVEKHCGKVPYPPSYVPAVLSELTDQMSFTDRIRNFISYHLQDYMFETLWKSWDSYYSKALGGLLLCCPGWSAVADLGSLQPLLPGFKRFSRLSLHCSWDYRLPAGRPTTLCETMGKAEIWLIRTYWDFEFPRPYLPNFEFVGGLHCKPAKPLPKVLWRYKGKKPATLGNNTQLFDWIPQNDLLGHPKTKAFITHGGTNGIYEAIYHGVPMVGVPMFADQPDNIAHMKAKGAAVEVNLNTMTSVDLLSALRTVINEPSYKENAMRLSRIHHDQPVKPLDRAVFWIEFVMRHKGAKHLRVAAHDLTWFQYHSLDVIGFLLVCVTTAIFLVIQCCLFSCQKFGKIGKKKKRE

[4] = biological target: T3, UDP-glucuronosyltransferase 2B17 (Homo sapiens, UniProt O75795); assay: Drug metabolism assessed as recombinant human C-terminal His-tagged UGT2B17-mediated estriol-17-glucuronide formation after 15 to 60 mins by Michaelis-Menten equation analysis in presence of UDPGA; conditions: recombinant enzyme
T3 sequence (O75795 whole entry): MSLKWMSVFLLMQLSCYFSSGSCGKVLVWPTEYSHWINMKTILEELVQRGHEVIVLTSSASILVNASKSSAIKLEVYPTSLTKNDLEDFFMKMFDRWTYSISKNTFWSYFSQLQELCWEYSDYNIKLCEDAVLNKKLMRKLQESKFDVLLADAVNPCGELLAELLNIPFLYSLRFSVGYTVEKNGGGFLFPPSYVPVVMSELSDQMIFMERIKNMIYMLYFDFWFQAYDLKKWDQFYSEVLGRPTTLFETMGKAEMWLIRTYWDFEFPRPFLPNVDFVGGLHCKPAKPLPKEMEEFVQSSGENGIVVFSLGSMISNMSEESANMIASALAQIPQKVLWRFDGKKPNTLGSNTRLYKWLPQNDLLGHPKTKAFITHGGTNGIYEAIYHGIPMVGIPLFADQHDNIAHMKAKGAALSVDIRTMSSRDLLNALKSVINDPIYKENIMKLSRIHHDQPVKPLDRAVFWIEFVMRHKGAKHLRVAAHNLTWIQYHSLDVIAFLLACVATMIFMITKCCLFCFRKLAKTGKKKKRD

Drug metabolism [1]: metabolite_detected
Structure (SMILES): C[C@@]12CC[C@@H]3c4ccc(O)cc4CC[C@H]3[C@@H]1CC[C@@H]2O

Drug metabolism [2]: 2700 pmol/min/mg
Km (Liver microsome): 33 µM
Vmax (Liver microsome): 8011 pmol/min/mg
Structure (SMILES): C[C@]12CC[C@@H]3c4ccc(O)cc4CC[C@H]3[C@@H]1C[C@H](O)[C@@H]2O [EPIESTRIOL]

Drug metabolism [3]: metabolite_detected
Structure (SMILES): C[C@]12CC[C@@H]3c4ccc(O)cc4CC[C@H]3[C@@H]1CC[C@@H]2O [ESTRADIOL]

Drug metabolism [4]: 4 pmol/min/mg
Structure (SMILES): C[C@]12CC[C@@H]3c4ccc(O)cc4CC[C@H]3[C@@H]1C[C@@H](O)[C@@H]2O [ESTRIOL]
